Test results from PMC8929335 (Pharmacology Research & Perspectives, 2022).

Experiments:
MDR1 = MDR1 (Homo sapiens, UniProt P08183); test: NIH MDR1-MDCKI transwell efflux assay; format: in vitro ADME
[1] = NHP CSF-to-plasma Kp,uu experiment; format: in vivo, cynomolgus monkeys; conditions: cynomolgus, cynomolgus monkey, intravenous
How it was run: (§1)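 Cynomolgus monkeys (six total) received a three‐compound cassette in 10% captisol in sterile water as a 15 min IV infusion via saphenous or cephalic vein. Plasma (vena cava, K₂EDTA), lumbar CSF after euthanasia, and excised brain were taken from 2 animals per time point at about 17, 30 and 60 min after infusion start. Samples were quantified by LC‐MS/MS after protein precipitation, and Kp,uu was calculated from unbound concentrations.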

[2] = MDCK A-B passive permeability; format: in vitro ADME, canine; conditions: dog
How it was run: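 MDCKII cells seeded at 60 000 cells/cm² on 1 µm pore transwell inserts and used on day 4. Test compound at 1 µM in HBSS added to donor, with 0.1% BSA in receiver. Donor sampled at 0 min; donor and receiver sampled at 90 min, 37°C, analysed by LC‐MS/MS. Papp = (dQ/dt)/(A×C0). Monolayer integrity confirmed by lucifer yellow A‐B <2%; recovery >70%.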

[3] = biological target: T1, breast cancer resistance protein (BCRP) (Homo sapiens, UniProt Q9UNQ0); test: BCRP transwell efflux ratio; format: in vitro ADME; conditions: B_A Papp (n = 3) / A_B Papp (n = 3)
T1 sequence (Q9UNQ0 1-655): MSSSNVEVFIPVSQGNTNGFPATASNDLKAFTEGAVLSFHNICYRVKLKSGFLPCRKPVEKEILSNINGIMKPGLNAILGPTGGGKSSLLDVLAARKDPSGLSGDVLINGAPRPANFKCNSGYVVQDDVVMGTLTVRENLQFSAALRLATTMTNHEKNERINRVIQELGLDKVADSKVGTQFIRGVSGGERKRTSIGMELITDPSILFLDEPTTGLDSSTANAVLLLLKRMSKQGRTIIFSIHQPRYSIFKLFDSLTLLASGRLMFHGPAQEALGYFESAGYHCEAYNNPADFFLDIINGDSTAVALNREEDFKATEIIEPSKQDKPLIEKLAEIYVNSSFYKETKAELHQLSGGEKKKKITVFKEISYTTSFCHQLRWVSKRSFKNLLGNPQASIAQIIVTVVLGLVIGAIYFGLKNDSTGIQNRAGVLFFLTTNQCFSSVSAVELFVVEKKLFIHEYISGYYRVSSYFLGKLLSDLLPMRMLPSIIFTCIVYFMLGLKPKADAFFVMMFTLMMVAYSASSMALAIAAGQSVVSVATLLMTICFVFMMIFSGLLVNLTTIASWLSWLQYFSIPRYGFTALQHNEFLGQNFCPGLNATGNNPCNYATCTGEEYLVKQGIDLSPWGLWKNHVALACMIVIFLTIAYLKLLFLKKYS

[4] = NHP brain-to-plasma Kp,uu experiment; format: in vivo, cynomolgus monkeys; conditions: cynomolgus, cynomolgus monkey, intravenous
How it was run: as §1

NHP brain tissue binding = format: in vitro ADME; conditions: monkey, brain homogenate
How it was run: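 Brain was homogenized in PBS at 1:3 (w:v) and dialysed against PBS in a rapid equilibrium dialysis device for 18 h at 37°C, 5% CO₂, shaking at 150 rpm. Samples were matrix‐matched, precipitated with acetonitrile containing internal standard, and analysed by LC‐MS/MS. fu = receiver/donor peak‐area ratio, corrected for dilution factor 4.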

[5] = NHP brain-to-plasma and CSF-to-plasma Kp,uu time course experiment; format: in vivo, cynomolgus monkeys; conditions: IV infusion for 15 min
How it was run: as §1

Chain of MDR1 (P08183 whole entry): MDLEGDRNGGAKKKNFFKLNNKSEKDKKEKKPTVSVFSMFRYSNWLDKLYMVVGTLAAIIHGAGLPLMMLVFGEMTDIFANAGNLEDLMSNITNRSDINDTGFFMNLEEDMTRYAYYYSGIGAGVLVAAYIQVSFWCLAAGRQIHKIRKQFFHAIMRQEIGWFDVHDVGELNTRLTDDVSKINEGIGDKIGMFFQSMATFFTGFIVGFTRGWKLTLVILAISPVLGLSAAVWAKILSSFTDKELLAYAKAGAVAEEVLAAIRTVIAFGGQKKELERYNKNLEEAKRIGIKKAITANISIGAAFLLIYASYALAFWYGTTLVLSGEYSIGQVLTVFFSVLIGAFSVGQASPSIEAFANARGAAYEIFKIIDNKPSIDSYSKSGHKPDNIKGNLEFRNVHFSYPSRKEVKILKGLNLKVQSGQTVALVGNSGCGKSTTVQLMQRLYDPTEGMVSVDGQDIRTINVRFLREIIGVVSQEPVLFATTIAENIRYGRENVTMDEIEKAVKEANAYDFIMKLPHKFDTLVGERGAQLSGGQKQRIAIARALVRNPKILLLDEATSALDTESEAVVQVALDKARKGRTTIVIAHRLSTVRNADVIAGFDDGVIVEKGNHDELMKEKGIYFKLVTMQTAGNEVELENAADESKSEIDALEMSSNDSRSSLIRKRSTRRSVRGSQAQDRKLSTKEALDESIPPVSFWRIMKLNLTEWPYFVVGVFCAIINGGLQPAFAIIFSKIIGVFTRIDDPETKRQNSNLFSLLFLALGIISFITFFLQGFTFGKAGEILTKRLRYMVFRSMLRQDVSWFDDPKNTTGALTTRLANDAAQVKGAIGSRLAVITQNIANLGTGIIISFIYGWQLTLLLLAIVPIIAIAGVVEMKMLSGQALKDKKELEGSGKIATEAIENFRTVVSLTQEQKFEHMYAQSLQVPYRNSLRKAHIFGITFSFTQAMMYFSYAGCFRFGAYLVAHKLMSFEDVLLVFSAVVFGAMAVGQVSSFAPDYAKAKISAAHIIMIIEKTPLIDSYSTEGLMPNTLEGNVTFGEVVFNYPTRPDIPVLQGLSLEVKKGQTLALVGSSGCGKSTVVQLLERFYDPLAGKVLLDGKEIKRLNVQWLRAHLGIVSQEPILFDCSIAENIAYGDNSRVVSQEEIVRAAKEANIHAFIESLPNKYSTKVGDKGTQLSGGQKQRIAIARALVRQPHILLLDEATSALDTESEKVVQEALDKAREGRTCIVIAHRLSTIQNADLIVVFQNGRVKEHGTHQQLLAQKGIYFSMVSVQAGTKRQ

ER in NIH MDR1 assay relative to current MDR1 assay (MDR1; NIH MDR1-MDCKI vs internal MDR1-MDCKII) | Kp uu at 1 h [1] | Papp A→B at 90 min, 1 µM [2] [×10⁻⁶ cm/s] | efflux ratio at 90 min, 1 µM (MDR1; human, MDCK-MDR1) | BCRP ER [3] | Kp uu [4] | fraction unbound at 18 h (NHP brain tissue binding) | Time for unbound brain concentration to reach equilibrium with unbound plasma concentration [5] [min] | Time for lumbar CSF to equilibrate with plasma ([5]; lumbar CSF) | Compound | MDR1/BCRP substrate classification (MDR1; ER of 3 as cutoff to classify substrates)
more than 10 fold | – | – | – | – | – | – | – | – | C=C[C@H]1C[N@@]2CC[C@H]1C[C@@H]2[C@@H](O)c1ccnc2ccc(OC)cc12 [quinidine] | –
– | 1 | 32.8 ± 9 | 1 | 0.9 | 0.96 | ~1 | ≤ 15 | ~ 1 h | Cc1cc(=O)n(-c2ccccc2)n1C [Antipyrine] | no MDR1/BCRP efflux transporter interactions
